ChEMBL document CHEMBL4477235, “Evolution of a Novel, Orally Bioavailable Series of PI3Kδ Inhibitors from an Inhaled Lead for the Treatment of Respiratory Disease” (J Med Chem, 2016)
≈ marks a conversion by molar mass, not a printed value.

Columns and labels:
[1] = Oral bioavailability in Sprague-Dawley rat at 3 mg/kg measured up to 7 hrs by LC-MS/MS analysis; type: ADME, organism-based; conditions: in vivo; for F: 7 h
Procedure, shortened: (§1)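 Male Sprague Dawley rats, n = 2 per route, were dosed discretely at 3 mg/kg orally or 1 mg/kg intravenously. The dosing solution was DMSO/PEG200/water (5:45:50 v/v/v). Serial tail-vein blood samples were taken over 0–7 h, and parent compound was quantified by LC–MS/MS. Parameters were estimated by noncompartmental analysis.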

[2] = Clearance in Sprague-Dawley rat at 1 mg/kg, iv measured up to 7 hrs by LC-MS/MS analysis; type: ADME, organism-based; conditions: in vivo
Procedure, shortened: (§2)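 Male Sprague Dawley rats (n = 2/route), intravenous dose as a solution in DMSO/PEG200/water (5:45:50 v/v/v) at 2 mL/kg. Serial tail-vein blood sampling over 0–7 h. LC–MS/MS quantification of parent. Noncompartmental analysis.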

[3] = Volume of distribution at steady state in Sprague-Dawley rat at 3 mg/kg, po or 1 mg/kg, iv measured up to 7 hrs by LC-MS/MS analysis; type: ADME, organism-based; conditions: in vivo, read-out: Vdss; procedure, shortened: as §1
[4] = Lipophilicity, log D of compound at pH 7.4 by chromatographic method; type: physicochemical; conditions: buffer
[5] = Clearance in mouse liver microsomes at 0.5 uM measured up to 30 mins by LC-MS/MS analysis; type: ADME, Microsome; conditions: 0.5 h
[6] = Clearance in human liver microsomes at 0.5 uM measured up to 30 mins by LC-MS/MS analysis; type: ADME, Microsome; conditions: 0.5 h
[7] = Clearance in rat liver microsomes at 0.5 uM measured up to 30 mins by LC-MS/MS analysis; type: ADME, Microsome; conditions: 0.5 h
Procedure, shortened: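 Rat liver microsomes (0.5 mg protein/mL) prewarmed 10 min at 37 °C, started with NADPH regeneration system. Final compound 0.5 μM. Sampled at 0, 3, 6, 12 and 30 min into acetonitrile with internal standard. Peak area ratios by LC–MS/MS fitted to log-linear decline. Clearance scaled by protein concentration, incubation volume and 52.5 mg microsomal protein/g liver.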

[8] = Cmax in Sprague-Dawley rat at 3 mg/kg, po measured up to 7 hrs by LC-MS/MS analysis; type: ADME, organism-based; set-up: dose 3 mg/kg, route oral; conditions: in vivo
[9] = Half life in Sprague-Dawley rat at 1 mg/kg, iv by LC-MS/MS analysis; type: ADME, organism-based; conditions: in vivo; procedure, shortened: as §2
[10] = Kinetic solubility in phosphate buffered saline at pH 7.4 after 1 hr by chemiluminescent nitrogen detection method; type: physicochemical; conditions: read-out: Kinetic_solubility
Procedure, shortened: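 The sample was then filtered, and the filtrate was quantified by calibrated flow-injection chemiluminescent nitrogen detection. Standard error was ±30 µM, and the upper limit was 500 µM from the 10 mM stock.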

Albumin = Albumin (Homo sapiens, UniProt P02768); assay: Binding affinity to human serum albumin by HPLC analysis; type: ADME; conditions: read-out: PB (converted)
[11] = AUC(infinity) in Sprague-Dawley rat at 3 mg/kg, po measured up to 7 hrs by LC-MS/MS analysis; type: ADME, organism-based; set-up: dose 3 mg/kg, time infinity, route oral; conditions: in vivo
Procedure, shortened: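 Male Sprague Dawley rats (n = 2/route), oral dose in DMSO/PEG200/water (5:45:50 v/v/v) at 6 mL/kg. Serial tail-vein bleeds over 0–7 h. Parent compound quantified by LC–MS/MS. Parameters from noncompartmental analysis.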

[12] = target: Phosphatidylinositol 4,5-bisphosphate 3-kinase catalytic subunit gamma isoform (Homo sapiens, UniProt P48736); assay: Inhibition of PI3Kgamma (unknown origin) using PIP2 as substrate preincubated for 15 mins followed by substrate addition measured after 60 mins in presence of biotin-labeled PIP3 by HTRF assay
Procedure, shortened: (§3)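 HTRF kinase assay in 50 mM HEPES pH 7.0, 150 mM NaCl, 10 mM MgCl₂, 1 mM DTT. Enzyme preincubated 15 min with 4-fold serially diluted compound. […] Quenched after 60 min with EDTA plus GRP-1 PH domain/streptavidin-APC/Eu-antiGST detection, then equilibrated 60 min in the dark. Data normalized to no-compound and no-enzyme controls. IC50 from four-parameter fit.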

[13] = target: Phosphatidylinositol 4,5-bisphosphate 3-kinase catalytic subunit beta isoform (Homo sapiens, UniProt P42338); assay: Inhibition of PI3Kbeta (unknown origin) using PIP2 as substrate preincubated for 15 mins followed by substrate addition measured after 60 mins in presence of biotin-labeled PIP3 by HTRF assay; procedure, shortened: as §3
[14] = target: Phosphatidylinositol 4,5-bisphosphate 3-kinase catalytic subunit alpha isoform (Homo sapiens, UniProt P42336); assay: Inhibition of PI3Kalpha (unknown origin) using PIP2 as substrate preincubated for 15 mins followed by substrate addition measured after 60 mins in presence of biotin-labeled PIP3 by HTRF assay; procedure, shortened: as §3
Homo sapiens [15] = organism: Homo sapiens; assay: Selectivity ratio of IC50 for PI3Kgamma (unknown origin) to IC50 for PI3Kdelta (unknown origin)
Procedure, shortened: (§4)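 Ratio of each isoform's HTRF IC50 to the PI3Kδ HTRF IC50. Enzymes were preincubated 15 min with 4-fold compound dilutions in HEPES pH 7.0, MgCl2, DTT buffer. […] PIP2 was 5 µM for δ and 8 µM for α/β/γ. 60 min reaction, then EDTA quench with GRP-1 PH domain/APC/Eu detection. Four-parameter fit.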

[16] = target: T1, Phosphatidylinositol 4,5-bisphosphate 3-kinase catalytic subunit delta isoform (Homo sapiens, UniProt O00329)
T1 sequence (O00329 whole entry): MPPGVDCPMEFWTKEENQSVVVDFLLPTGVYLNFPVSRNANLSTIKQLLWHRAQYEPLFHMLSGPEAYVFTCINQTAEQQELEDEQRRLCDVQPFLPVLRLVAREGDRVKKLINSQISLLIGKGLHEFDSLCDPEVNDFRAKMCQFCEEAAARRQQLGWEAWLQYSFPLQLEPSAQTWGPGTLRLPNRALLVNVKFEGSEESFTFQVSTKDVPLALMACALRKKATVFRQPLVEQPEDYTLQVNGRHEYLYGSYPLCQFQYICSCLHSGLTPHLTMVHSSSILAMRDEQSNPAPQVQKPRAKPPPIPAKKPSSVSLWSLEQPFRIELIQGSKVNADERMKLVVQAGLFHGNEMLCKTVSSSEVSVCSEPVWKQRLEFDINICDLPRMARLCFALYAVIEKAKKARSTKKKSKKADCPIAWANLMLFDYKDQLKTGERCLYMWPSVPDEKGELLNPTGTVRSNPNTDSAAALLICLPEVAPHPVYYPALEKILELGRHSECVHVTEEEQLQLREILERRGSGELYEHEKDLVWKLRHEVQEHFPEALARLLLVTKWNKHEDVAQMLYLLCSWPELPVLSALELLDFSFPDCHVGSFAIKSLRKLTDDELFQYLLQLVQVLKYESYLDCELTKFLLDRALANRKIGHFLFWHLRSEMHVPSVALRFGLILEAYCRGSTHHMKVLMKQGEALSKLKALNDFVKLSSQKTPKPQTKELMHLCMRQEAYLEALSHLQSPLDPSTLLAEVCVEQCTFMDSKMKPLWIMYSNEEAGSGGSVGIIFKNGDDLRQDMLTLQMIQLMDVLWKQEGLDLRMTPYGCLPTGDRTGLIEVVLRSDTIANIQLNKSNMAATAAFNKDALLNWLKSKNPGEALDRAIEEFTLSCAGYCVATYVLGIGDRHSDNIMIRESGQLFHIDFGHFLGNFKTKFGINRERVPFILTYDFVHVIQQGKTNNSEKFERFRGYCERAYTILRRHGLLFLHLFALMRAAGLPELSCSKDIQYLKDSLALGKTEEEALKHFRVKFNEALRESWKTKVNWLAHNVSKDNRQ

Homo sapiens [17] = organism: Homo sapiens; assay: Selectivity ratio of IC50 for PI3Kalpha (unknown origin) to IC50 for PI3Kdelta (unknown origin); procedure, shortened: as §4
Homo sapiens [18] = organism: Homo sapiens; assay: Selectivity ratio of IC50 for PI3Kbeta (unknown origin) to IC50 for PI3Kdelta (unknown origin); procedure, shortened: as §4
[19] = target: Phosphatidylinositol 4,5-bisphosphate 3-kinase catalytic subunit delta isoform (Homo sapiens) (UniProt O00329); assay: Ratio of IC50 for PI3Kdelta in human PBMC to IC50 for PI3Kdelta (unknown origin)
[20] = target: T1, Phosphatidylinositol 4,5-bisphosphate 3-kinase catalytic subunit delta isoform; remark: listed apart in the source
[21] = AUC (0 to t) in Sprague-Dawley rat at 3 mg/kg, po measured up to 7 hrs by LC-MS/MS analysis; type: ADME, organism-based; set-up: dose 3 mg/kg, time < 7 hr, route oral; conditions: in vivo
Procedure, shortened: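 Male Sprague Dawley rats were given a single oral dose of 3 mg/kg in DMSO/PEG200/water (5:45:50 v/v/v) at 6 mL/kg, with n = 2 per route. Blood was sampled serially from the tail vein over 0–7 h. Parent compound was quantified by LC–MS/MS, and parameters were derived by noncompartmental analysis.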

Chain of Albumin (P02768 whole entry): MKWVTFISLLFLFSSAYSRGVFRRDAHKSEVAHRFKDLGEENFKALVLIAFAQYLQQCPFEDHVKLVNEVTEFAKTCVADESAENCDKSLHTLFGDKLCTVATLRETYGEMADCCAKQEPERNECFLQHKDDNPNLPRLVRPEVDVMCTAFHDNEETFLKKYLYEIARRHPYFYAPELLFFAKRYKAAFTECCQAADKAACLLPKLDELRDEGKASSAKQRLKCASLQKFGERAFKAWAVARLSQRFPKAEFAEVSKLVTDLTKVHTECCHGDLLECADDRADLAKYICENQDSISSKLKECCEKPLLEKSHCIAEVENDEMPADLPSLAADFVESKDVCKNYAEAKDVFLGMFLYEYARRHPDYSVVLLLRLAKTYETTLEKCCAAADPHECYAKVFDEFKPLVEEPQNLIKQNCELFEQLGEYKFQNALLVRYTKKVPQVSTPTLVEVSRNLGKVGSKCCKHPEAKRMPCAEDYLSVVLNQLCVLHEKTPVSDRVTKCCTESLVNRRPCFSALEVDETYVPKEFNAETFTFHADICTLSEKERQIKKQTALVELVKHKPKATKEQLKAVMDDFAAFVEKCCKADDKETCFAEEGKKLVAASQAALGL
Chain of Phosphatidylinositol 4,5-bisphosphate 3-kinase catalytic subunit alpha isoform (P42336 whole entry, canonical isoform): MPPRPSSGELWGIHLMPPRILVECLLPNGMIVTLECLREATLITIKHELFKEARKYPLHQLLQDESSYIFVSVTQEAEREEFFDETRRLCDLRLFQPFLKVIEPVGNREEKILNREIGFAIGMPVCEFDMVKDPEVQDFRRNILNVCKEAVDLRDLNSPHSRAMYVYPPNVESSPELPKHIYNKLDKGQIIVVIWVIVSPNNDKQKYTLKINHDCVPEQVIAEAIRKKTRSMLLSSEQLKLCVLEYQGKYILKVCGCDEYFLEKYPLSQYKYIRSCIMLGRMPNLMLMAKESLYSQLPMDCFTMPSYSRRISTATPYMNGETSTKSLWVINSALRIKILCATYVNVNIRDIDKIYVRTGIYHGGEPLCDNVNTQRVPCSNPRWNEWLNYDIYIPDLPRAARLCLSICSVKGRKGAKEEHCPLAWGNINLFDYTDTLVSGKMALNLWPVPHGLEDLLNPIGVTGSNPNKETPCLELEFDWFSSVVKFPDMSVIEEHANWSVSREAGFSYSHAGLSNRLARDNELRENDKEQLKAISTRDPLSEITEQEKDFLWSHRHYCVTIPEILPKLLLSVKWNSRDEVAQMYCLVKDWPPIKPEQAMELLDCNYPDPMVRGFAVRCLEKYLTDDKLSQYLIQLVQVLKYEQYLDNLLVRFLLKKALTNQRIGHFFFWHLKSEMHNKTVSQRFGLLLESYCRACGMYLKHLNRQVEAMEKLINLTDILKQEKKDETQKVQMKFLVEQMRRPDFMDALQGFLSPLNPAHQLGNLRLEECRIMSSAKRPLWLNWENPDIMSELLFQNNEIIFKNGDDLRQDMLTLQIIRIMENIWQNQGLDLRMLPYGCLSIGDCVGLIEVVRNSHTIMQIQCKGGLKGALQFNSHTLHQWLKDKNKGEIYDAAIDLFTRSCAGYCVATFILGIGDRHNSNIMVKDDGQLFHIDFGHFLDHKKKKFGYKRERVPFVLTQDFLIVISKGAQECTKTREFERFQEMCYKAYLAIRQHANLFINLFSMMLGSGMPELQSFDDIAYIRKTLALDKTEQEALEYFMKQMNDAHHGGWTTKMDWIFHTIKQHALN
Chain of Phosphatidylinositol 4,5-bisphosphate 3-kinase catalytic subunit beta isoform (P42338 whole entry, canonical isoform): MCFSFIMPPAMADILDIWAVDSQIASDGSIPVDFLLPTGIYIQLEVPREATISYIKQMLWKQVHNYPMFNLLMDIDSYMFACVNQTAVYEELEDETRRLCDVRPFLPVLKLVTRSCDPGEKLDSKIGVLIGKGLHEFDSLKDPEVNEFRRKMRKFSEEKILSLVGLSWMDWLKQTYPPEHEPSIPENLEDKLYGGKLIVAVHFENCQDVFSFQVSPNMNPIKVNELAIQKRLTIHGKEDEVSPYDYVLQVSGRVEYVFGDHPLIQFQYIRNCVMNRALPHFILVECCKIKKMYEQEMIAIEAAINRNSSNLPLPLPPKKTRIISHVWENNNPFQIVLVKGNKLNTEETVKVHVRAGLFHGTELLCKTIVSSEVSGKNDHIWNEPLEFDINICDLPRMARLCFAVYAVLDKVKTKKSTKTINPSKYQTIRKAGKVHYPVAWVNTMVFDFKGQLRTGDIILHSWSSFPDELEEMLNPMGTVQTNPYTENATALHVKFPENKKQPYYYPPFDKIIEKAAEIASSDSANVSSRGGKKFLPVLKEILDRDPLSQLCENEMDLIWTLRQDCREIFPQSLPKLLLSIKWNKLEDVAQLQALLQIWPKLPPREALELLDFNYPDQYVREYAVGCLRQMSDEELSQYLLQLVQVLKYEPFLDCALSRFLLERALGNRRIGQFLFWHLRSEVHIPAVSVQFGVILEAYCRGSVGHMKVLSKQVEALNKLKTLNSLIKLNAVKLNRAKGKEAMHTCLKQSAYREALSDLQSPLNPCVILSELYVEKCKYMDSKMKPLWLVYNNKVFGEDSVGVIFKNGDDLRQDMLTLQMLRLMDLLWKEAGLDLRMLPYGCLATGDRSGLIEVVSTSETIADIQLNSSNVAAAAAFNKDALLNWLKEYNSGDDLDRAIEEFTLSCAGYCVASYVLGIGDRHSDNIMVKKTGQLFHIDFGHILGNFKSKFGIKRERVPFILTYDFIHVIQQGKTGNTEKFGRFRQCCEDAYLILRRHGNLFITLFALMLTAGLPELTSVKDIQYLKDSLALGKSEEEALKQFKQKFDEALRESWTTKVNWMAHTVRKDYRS
Chain of Phosphatidylinositol 4,5-bisphosphate 3-kinase catalytic subunit gamma isoform (P48736 whole entry, the tested form may be a part, canonical isoform): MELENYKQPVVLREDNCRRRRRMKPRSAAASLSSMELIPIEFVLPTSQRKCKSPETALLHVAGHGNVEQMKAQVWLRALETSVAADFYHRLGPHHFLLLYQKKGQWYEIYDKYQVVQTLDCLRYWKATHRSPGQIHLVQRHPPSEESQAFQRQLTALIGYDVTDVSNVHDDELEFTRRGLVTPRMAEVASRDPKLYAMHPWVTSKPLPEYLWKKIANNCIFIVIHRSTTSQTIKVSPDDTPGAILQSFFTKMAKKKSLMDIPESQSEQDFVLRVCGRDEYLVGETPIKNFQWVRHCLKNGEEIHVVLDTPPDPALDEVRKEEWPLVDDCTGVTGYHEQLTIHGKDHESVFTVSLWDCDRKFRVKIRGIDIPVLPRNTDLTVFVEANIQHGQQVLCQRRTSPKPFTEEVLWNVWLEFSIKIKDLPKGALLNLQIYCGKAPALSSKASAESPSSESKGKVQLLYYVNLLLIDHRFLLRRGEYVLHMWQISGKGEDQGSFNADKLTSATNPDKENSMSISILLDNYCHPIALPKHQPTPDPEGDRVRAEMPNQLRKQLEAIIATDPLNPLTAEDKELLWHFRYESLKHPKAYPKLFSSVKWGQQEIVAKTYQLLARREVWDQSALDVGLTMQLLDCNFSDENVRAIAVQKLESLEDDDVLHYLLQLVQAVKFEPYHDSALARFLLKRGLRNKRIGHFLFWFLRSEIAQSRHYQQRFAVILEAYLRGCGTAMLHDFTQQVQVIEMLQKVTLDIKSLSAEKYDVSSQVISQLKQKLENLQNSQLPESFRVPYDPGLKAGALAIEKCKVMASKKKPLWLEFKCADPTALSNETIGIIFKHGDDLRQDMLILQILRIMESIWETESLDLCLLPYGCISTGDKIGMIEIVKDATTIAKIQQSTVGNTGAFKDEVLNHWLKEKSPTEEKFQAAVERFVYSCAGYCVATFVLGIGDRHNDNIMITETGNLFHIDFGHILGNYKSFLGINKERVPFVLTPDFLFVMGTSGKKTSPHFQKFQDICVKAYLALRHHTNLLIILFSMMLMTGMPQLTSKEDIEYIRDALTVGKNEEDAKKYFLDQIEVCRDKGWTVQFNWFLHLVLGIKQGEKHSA

Structure (SMILES) | Vd [3] [L/kg] | chromatographic logD [4] | CLH [5] [mL/min/g] | CLH [6] [mL/min/g] | CLH [7] [mL/min/g] | half-life [9] [h] | solubility kinetic at 1 h [10] [µg/mL] | fraction unbound (Albumin) | Ratio IC50 (Homo sapiens [15]) | IC50 [16] [nM] | Ratio IC50 (Homo sapiens [17]) | Ratio IC50 (Homo sapiens [18]) | also measured
COc1ncc(-c2cc(-c3ncc(CN4C[C@@H](C)O[C@@H](C)C4)o3)c3cn[nH]c3c2)cc1NS(C)(=O)=O | 3.5 | 3.3 | 5.9 | 3.2 | 1.9 | 2.6 | 182 (≈ 355 µM) | 0.1 |  |  |  |  | bioavailability ([1]; Sprague-Dawley): < 2%; clearance [2]: 50 mL/min/kg; Cmax [8]: < 2 ng/mL; AUC(0-inf) ([11]; Sprague-Dawley): < 24 ng·h/mL
COc1ncc(-c2cc3c(c(NC(C)=O)c2)COC3)cc1NS(C)(=O)=O |  |  |  |  |  |  |  |  | 13 | 398 | 4 | 13 | 
COc1ncc(-c2ccc3c(c2)COC3)cc1NS(C)(=O)=O |  | 3.5 |  |  |  |  | 92 (≈ 287 µM) |  | 4 | 794 | 5 | 2.5 | IC50 [12]: 3160 nM; IC50 [13]: 2000 nM; IC50 [14]: 3980 nM
COc1ncc(-c2cc3c(c(-c4nnc(C)o4)c2)COC3)cc1NS(C)(=O)=O | 0.5 |  | 1 | < 0.5 | < 0.5 | 0.9 | 195 (≈ 485 µM) | 0.1 | 5 | 20 | 5 | 13 | F [1]: 56%; Ratio IC50 [19]: > 10; IC50 [20]: 200 nM; AUC ([11]; 7 h): 1370 ng·h/mL
COc1ncc(-c2cc(NC(=O)c3csc(C)n3)c3cn[nH]c3c2)cc1NS(C)(=O)=O |  |  |  |  |  |  |  |  | 16 |  | 63 | 63 | 
COc1ncc(-c2cc3c(c(NC(=O)c4cccc(C)n4)c2)COC3)cc1NS(C)(=O)=O | 1.6 |  | 1.4 | < 0.5 | 1.2 | 3.4 | 50 (≈ 110 µM) | 0.07 | 25 | 5.01 | 50 | 126 | F [1]: 1.5%; Ratio IC50 [19]: > 10; IC50 [20]: 200 nM; AUCt [21]: 42 ng·h/mL

Now from value to compound, other results behind:

Vd [3] [L/kg] | chromatographic logD [4] | CLH [5] [mL/min/g] | CLH [6] [mL/min/g] | CLH [7] [mL/min/g] | half-life [9] [h] | solubility kinetic at 1 h [10] [µg/mL] | fraction unbound (Albumin) | Ratio IC50 (Homo sapiens [15]) | IC50 [16] [nM] | Ratio IC50 (Homo sapiens [17]) | Ratio IC50 (Homo sapiens [18]) | Structure (SMILES) | also measured
 | 2.6 |  |  |  |  | 31 (≈ 97.4 µM) |  |  |  |  |  | COc1ncc(-c2ccc3cn[nH]c3c2)cc1NS(C)(=O)=O | IC50 [12]: 2510 nM; IC50 [13]: 7940 nM; IC50 [14]: 7940 nM
 |  |  |  |  |  |  |  | 25 | 7.94 | 50 | 63 | COc1ncc(-c2cc3c(c(NC(=O)c4csc(C)n4)c2)COC3)cc1NS(C)(=O)=O | 
 |  |  |  |  |  |  |  | 6 | 63.1 | 10 | 20 | COc1ncc(-c2cc3c(c(-c4ccccn4)c2)COC3)cc1NS(C)(=O)=O | 
